Assay results as given in ChEMBL document CHEMBL4138104, “Indole carboxylic acid esters of melampomagnolide B are potent anticancer agents against both hematological and solid tumor cells” (Eur J Med Chem, 2017).
Activity calls are given as the source filed them. The rule behind the calls is not given here.

Columns and labels:
Rattus norvegicus [1] = species: Rattus norvegicus; assay: Induction of necrosis in rat 9LSF cells at 20 uM after 48 hrs by microscopic analysis; format: functional, cell-based
Summary of the method: (§1)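 Rat 9L-SF gliosarcoma cells were grown in DMEM/F12 with 10% iron-supplemented calf serum at 37 °C under 5% CO2. Treatment was applied to 50% confluent monolayers. Cell detachment and necrosis were scored visually by microscopy.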

Hs-578T = assay: Growth inhibition of human Hs 578T cells incubated for 48 hrs by sulforhodamine B assay; format: functional
Summary of the method: (§2)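 NCI-60 screen. Compounds were dosed at five concentrations spanning 10^-4 to 10^-8 M for 48 h at 37 °C. Cells were TCA-fixed, stained with 0.4% SRB and read at 515 nm against time-zero and vehicle controls. GI50 is the concentration giving a 50% reduction in net protein increase.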

MDA-MB-435 = assay: Growth inhibition of human MDA-MB-435 cells incubated for 48 hrs by sulforhodamine B assay; format: functional; conditions: MDA-MB-435, 48 h; summary of the method: as §2
[2] = Induction of apoptosis in AML04 cells isolated from acute myelogenous leukemia patient after 24 hrs by annexin V/7-AAD/propidium iodide staining-based flow cytometric method; format: functional, cell-based; conditions: Homo sapiens
Summary of the method: (§3)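 Primary AML specimens from consenting patients were Ficoll-separated and some were cryopreserved. Cells were held 1 h in serum-free IMDM with 20% BIT 9500, LDL and beta-mercaptoethanol before drug. Drugs were diluted from DMSO stock into PBS, final DMSO ≤0.5%. Dosing was 0.5–10 μM for 24 h. Annexin V/7-AAD flow cytometry scored double-negative (non-apoptotic) cells, normalized to vehicle, in triplicate, and EC50 came from dose-response curves.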

EKVX = assay: Growth inhibition of human EKVX cells incubated for 48 hrs by sulforhodamine B assay; format: functional; summary of the method: as §2
OVCAR-3 = assay: Growth inhibition of human OVCAR3 cells incubated for 48 hrs by sulforhodamine B assay; format: functional; conditions: OVCAR-3, 48 h; summary of the method: as §2
SK-MEL-2 = assay: Growth inhibition of human SK-MEL-2 cells incubated for 48 hrs by sulforhodamine B assay; format: functional; conditions: SK-MEL-2, 48 h; summary of the method: as §2
TK-10 = assay: Growth inhibition of human TK10 cells incubated for 48 hrs by sulforhodamine B assay; format: functional; conditions: TK-10, 48 h
Summary of the method: (§4)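 NCI-60 screen run at NCI. Cells grown in RPMI medium with 5% FBS and 2 mM L-glutamine, plated at 5,000–40,000 cells/well, and preincubated 24 h at 37 °C. Time-zero plates were TCA-fixed. Compounds came from DMSO stocks and were tested at five concentrations from 10^-4 to 10^-8 M for 48 h. Cells were then TCA-fixed, stained with 0.4% SRB, and OD read at 515 nm. GI50 is the concentration giving a 50% reduction in net protein increase versus control.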

[3] = Induction of apoptosis in AML03 cells isolated from acute myelogenous leukemia patient after 24 hrs by annexin V/7-AAD/propidium iodide staining-based flow cytometric method; format: functional, cell-based; conditions: Homo sapiens; summary of the method: as §3
[4] = Potency index, ratio of melampomagnolide-B EC50 to compound EC50 for human M9-ENL1 cells; format: functional
Summary of the method: (§5)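 M9-ENL1 AML cells, derived by MLL-ENL transduction of human blood cells, were plated at 10^6 cells/mL in alpha-MEM with 5% human plasma, 20% FBS, SCF, IL-3, IL-7 and FLT3 ligand. Exposure was 24 h. Non-apoptotic (Annexin V/7-AAD double-negative) fraction was normalized to vehicle, in triplicate, to give EC50. PTL and MMB were run as reference controls.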

BT-549 = assay: Growth inhibition of human BT549 cells incubated for 48 hrs by sulforhodamine B assay; format: functional; conditions: BT-549, 48 h; summary of the method: as §2
PC-3 = assay: Growth inhibition of human PC3 cells incubated for 48 hrs by sulforhodamine B assay; format: functional; conditions: PC-3, 48 h; summary of the method: as §2
786-0 = assay: Growth inhibition of human 786-0 cells incubated for 48 hrs by sulforhodamine B assay; format: functional; conditions: 786-0, 48 h; summary of the method: as §2
SR = assay: Growth inhibition of human SR cells incubated for 48 hrs by sulforhodamine B assay; format: functional; summary of the method: as §4
OVCAR-4 = assay: Growth inhibition of human OVCAR4 cells incubated for 48 hrs by sulforhodamine B assay; format: functional; conditions: OVCAR-4, 48 h; summary of the method: as §2
[5] = Potency index, ratio of PTL EC50 to compound EC50 for human M9-ENL1 cells; format: functional; summary of the method: as §5
[6] = Induction of apoptosis in AML01 cells isolated from acute myelogenous leukemia patient after 24 hrs by annexin V/7-AAD/propidium iodide staining-based flow cytometric method; format: functional, cell-based; conditions: Homo sapiens, AML01, 24 h; summary of the method: as §3
DU-145 = assay: Growth inhibition of human DU145 cells incubated for 48 hrs by sulforhodamine B assay; format: functional; conditions: DU-145, 48 h; summary of the method: as §2
IGROV-1 = assay: Growth inhibition of human IGROV1 cells incubated for 48 hrs by sulforhodamine B assay; format: functional; conditions: IGROV-1, 48 h; summary of the method: as §2
MDA-MB-231 = assay: Growth inhibition of human MDA-MB-231/ATCC cells incubated for 48 hrs by sulforhodamine B assay; format: functional; conditions: MDA-MB-231, 48 h; summary of the method: as §2
ACHN = assay: Growth inhibition of human ACHN cells incubated for 48 hrs by sulforhodamine B assay; format: functional; summary of the method: as §2
NCI-H522 = assay: Growth inhibition of human NCI-H522 cells incubated for 48 hrs by sulforhodamine B assay; format: functional; conditions: NCI-H522, 48 h; summary of the method: as §2
SNB-75 = assay: Growth inhibition of human SNB75 cells incubated for 48 hrs by sulforhodamine B assay; format: functional; conditions: SNB-75, 48 h; summary of the method: as §4
M14 = assay: Growth inhibition of human M14 cells incubated for 48 hrs by sulforhodamine B assay; format: functional; conditions: M14, 48 h; summary of the method: as §2
[7] = Induction of apoptosis in AML02 cells isolated from acute myelogenous leukemia patient after 24 hrs by annexin V/7-AAD/propidium iodide staining-based flow cytometric method; format: functional, cell-based; conditions: Homo sapiens; summary of the method: as §3
Rattus norvegicus [8] = species: Rattus norvegicus; assay: Induction of cell detachment in rat 9LSF cells at 20 uM after 48 hrs by microscopic analysis; format: functional, cell-based; summary of the method: as §1
SK-MEL-5 = assay: Growth inhibition of human SK-MEL-5 cells incubated for 48 hrs by sulforhodamine B assay; format: functional; conditions: SK-MEL-5, 48 h; summary of the method: as §2
COLO 205 = assay: Growth inhibition of human COLO205 cells incubated for 48 hrs by sulforhodamine B assay; format: functional; conditions: COLO 205, 48 h; summary of the method: as §2
T47D = assay: Growth inhibition of human T47D cells incubated for 48 hrs by sulforhodamine B assay; format: functional; summary of the method: as §4
MDA-MB-468 = assay: Growth inhibition of human MDA-MB-468 cells incubated for 48 hrs by sulforhodamine B assay; format: functional; conditions: MDA-MB-468, 48 h; summary of the method: as §2
HOP-62 = assay: Growth inhibition of human HOP62 cells incubated for 48 hrs by sulforhodamine B assay; format: functional; conditions: HOP-62, 48 h; summary of the method: as §2
Rattus norvegicus [9] = species: Rattus norvegicus; assay: Inhibition of colony formation of rat 9LSF cells at 5 to 20 uM after 48 hrs by colony formation assay; format: functional
Summary of the method: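 9L-SF cells were seeded in 60 mm dishes to reach 50% confluence (6.65×10^4 cells/cm²) after 24 h. They were treated 48 h with drug serially diluted from DMSO stock (max 0.05% DMSO), then rinsed, trypsinized, counted and seeded in triplicate flasks for colonies. Lethally irradiated (25 Gy) feeders kept density at 2,000 cells/cm². Survival was normalized to control plating efficiency, with three experiments.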

CAKI-1 = assay: Growth inhibition of human Caki1 cells incubated for 48 hrs by sulforhodamine B assay; format: functional; conditions: CAKI-1, 48 h; summary of the method: as §2
[10] = Solubility of the compound in water; format: physicochemical; conditions: buffer

## C=C1C(=O)O[C@@H]2[C@H]3O[C@]3(C)CC/C=C(/COC(=O)/C=C/c3c[nH]c4ccccc34)CC[C@@H]12
Rattus norvegicus [1]
  Activity: Active
Hs-578T
  GI50: 350 nM
MDA-MB-435
  GI50: 220 nM
[2]
  EC50: 1000 nM
EKVX
  GI50: 230 nM
OVCAR-3
  GI50: 170 nM
SK-MEL-2
  GI50: 200 nM
TK-10
  GI50: 270 nM
[3]
  EC50: 320 nM
[4]
  Ratio IC50: >20
BT-549
  GI50: 170 nM
PC-3
  GI50: 320 nM
786-0
  GI50: 220 nM
SR
  GI50: 270 nM
OVCAR-4
  GI50: 200 nM
[5]
  Ratio IC50: 9
[6]
  EC50: 1300 nM
DU-145
  GI50: 390 nM
IGROV-1
  GI50: 220 nM
MDA-MB-231
  GI50: 170 nM
ACHN
  GI50: 200 nM
NCI-H522
  GI50: 180 nM
SNB-75
  GI50: 170 nM
M14
  GI50: 220 nM
[7]
  EC50: 910 nM
Rattus norvegicus [8]
  Activity: Active
SK-MEL-5
  GI50: 200 nM
COLO 205
  GI50: 220 nM
T47D
  GI50: 200 nM
MDA-MB-468
  GI50: 190 nM
HOP-62
  GI50: 820 nM

## C=C1C(=O)O[C@@H]2[C@H]3O[C@]3(C)CC/C=C(/COC(=O)c3cc4ccccc4[nH]3)CC[C@@H]12
Rattus norvegicus [1]
  Activity: Active
Rattus norvegicus [9]
  inhibition: Active
MDA-MB-435
  GI50: 760 nM
[2]
  EC50: 2200 nM
CAKI-1
  GI50: 1080 nM
SK-MEL-2
  GI50: 1920 nM
TK-10
  GI50: 1390 nM
[3]
  EC50: 2900 nM
[4]
  Ratio IC50: 2 - 20
BT-549
  GI50: < 10 nM
PC-3
  GI50: 1420 nM
786-0
  GI50: 370 nM
SR
  GI50: 1080 nM
[6]
  EC50: 3500 nM
DU-145
  GI50: 1210 nM
MDA-MB-231
  GI50: 1140 nM
ACHN
  GI50: 340 nM
NCI-H522
  GI50: 750 nM
SNB-75
  GI50: 1010 nM
M14
  GI50: 810 nM
[7]
  EC50: 2700 nM
Rattus norvegicus [8]
  Activity: Active
SK-MEL-5
  GI50: 1260 nM
T47D
  GI50: < 10 nM
MDA-MB-468
  GI50: 300 nM

## CN(C)CC1C(=O)O[C@@H]2[C@H]3O[C@]3(C)CC/C=C(/COC(=O)c3cc4ccccc4[nH]3)CC[C@@H]12.O=C(O)/C=C/C(=O)O (stereo partly specified)
Hs-578T
  GI50: 3030 nM
MDA-MB-435
  GI50: 1280 nM
CAKI-1
  GI50: 1110 nM
EKVX
  GI50: 3360 nM
OVCAR-3
  GI50: 350 nM
SK-MEL-2
  GI50: 2100 nM
TK-10
  GI50: 2120 nM
BT-549
  GI50: 1570 nM
PC-3
  GI50: 2370 nM
786-0
  GI50: 1710 nM
SR
  GI50: 1590 nM
OVCAR-4
  GI50: 1360 nM
DU-145
  GI50: 1490 nM
IGROV-1
  GI50: 2070 nM
MDA-MB-231
  GI50: 1740 nM
[10]
  solubility: Soluble
ACHN
  GI50: 670 nM
NCI-H522
  GI50: 1220 nM
SNB-75
  GI50: 3210 nM
M14
  GI50: 1570 nM
SK-MEL-5
  GI50: 1850 nM
COLO 205
  GI50: 1980 nM
T47D
  GI50: 2110 nM
MDA-MB-468
  GI50: 1120 nM
HOP-62
  GI50: 2200 nM
